Data reported in ChEMBL document CHEMBL1129435, “Acyclic nucleotide analogs derived from 8-azapurines: synthesis and antiviral activity” (J Med Chem, 1996).
Converted amounts (≈) assume the structure as drawn.

Assays:
[1] = test system: Moloney murine sarcoma virus; assay: Compound was tested for anti-retroviral activity against moloney murine sarcoma virus (MSV) in murine C3H/3T3 embryo fibroblast cell culture; assay type: functional, organism-based
Summary of the method: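 C3H/3T3 fibroblasts were seeded at 5 × 10⁵ cells/mL. After 24 h they were infected with 80 focus-forming units of MSV for 90-120 min at 37 °C; the virus came from tumours induced by intramuscular inoculation of 3-day-old NMRI mice. The medium was then replaced with fresh medium containing various compound concentrations. Transformation was scored microscopically after 6 days.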

[2] = test system: Human immunodeficiency virus 1; assay: Inhibition of human immunodeficiency virus-1 (HIV-1) induced cytopathicity in CEM cells; assay type: functional, organism-based; conditions: Human immunodeficiency virus 1, CCRF-CEM
Summary of the method: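 CEM cells (~3 × 10⁵ cells/mL) were infected with HIV-1(IIIB) at 100 CCID50 per µL. Infected cells were plated with compound dilutions and incubated 4 days at 37 °C. Giant cell formation was then examined microscopically.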

[3] = test system: Human immunodeficiency virus 2; assay: Inhibition of human immunodeficiency virus-2 (HIV-2) induced cytopathicity in CEM cells; assay type: functional, organism-based; conditions: Human immunodeficiency virus 2, CCRF-CEM
[4] = Antiviral activity against herpes simplex virus-1 KOS in E6SM cell culture; assay type: functional, cell-based; conditions: Human alphaherpesvirus 1, E6SM
Summary of the method: (§1)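 Confluent cell monolayers in microtiter trays were inoculated with 100 CCID50 of virus. After 1 h adsorption the residual virus was removed. Cells were then incubated with serial compound concentrations (400, 200, 100, ... µg/mL). Cytopathicity was scored once it was complete in untreated infected controls. The value is the 50% inhibitory concentration, or the concentration reducing plaque formation by 50%, in µg/mL.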

Human alphaherpesvirus 1 = assay: Antiviral activity against thymidine kinase deficient herpes simplex virus-1 HSV-1 TK- B2006 strain in E6SM cell culture; assay type: functional, organism-based; conditions: Human alphaherpesvirus 1, E6SM; summary of the method: as §1
[5] = Antiviral activity against thymidine kinase deficient herpes simplex virus-1 HSV-1 TK- VMW-1837 strain in E6SM cell culture; assay type: functional, cell-based; conditions: Human alphaherpesvirus 1, E6SM; summary of the method: as §1
Vaccinia virus = assay: Antiviral activity against vaccinia virus (VV) in E6SM cell culture; assay type: functional, organism-based; conditions: Orthopoxvirus vaccinia
Human alphaherpesvirus 2 = assay: Antiviral activity in herpes simple virus-2 (HSV-2) Lyons strain in E6SM cell culture; assay type: functional, organism-based; conditions: Human alphaherpesvirus 2, E6SM; summary of the method: as §1
Human alphaherpesvirus 3 [6] = assay: Antiviral activity in TK+ varicella zoster virus (VZV) YS strain in HEL cell culture; assay type: functional, organism-based; conditions: Human alphaherpesvirus 3, HEL
Human betaherpesvirus 5 = assay: Antiviral activity against cytomegalovirus (CMV) AD169 strain in HEL cell culture; assay type: functional, organism-based; conditions: Human betaherpesvirus 5, HEL; summary of the method: as §1
Cytomegalovirus = assay: Antiviral activity against cytomegalovirus (CMV) Davis strain in HEL cell culture; assay type: functional, organism-based; conditions: Human betaherpesvirus 5, HEL; summary of the method: as §1
Human alphaherpesvirus 3 [7] = assay: Antiviral activity in TK+ varicella zoster virus (VZV) 07/1 strain in HEL cell culture; assay type: functional, organism-based; conditions: Human alphaherpesvirus 3, HEL
Human alphaherpesvirus 3 [8] = assay: Antiviral activity in TK+ varicella zoster virus (VZV) OKA strain in HEL cell culture; assay type: functional, organism-based; conditions: Human alphaherpesvirus 3, HEL
[9] = test system: Human immunodeficiency virus 1; assay: Inhibition of human immunodeficiency virus-1 (HIV-1) induced cytopathicity in human MT-4 cells; assay type: functional, organism-based; conditions: Human immunodeficiency virus 1, MT4
Summary of the method: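 MT-4 cells (~4 × 10⁵ cells/mL) were infected with HIV-1(IIIB) at 100 CCID50 per µL. Infected cells were seeded into wells containing compound dilutions and incubated 5 days at 37 °C. Viable cells were then counted by trypan blue exclusion in a blood cell counting chamber.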

| SMILES | IC50 [1] [µg/mL] | IC50 [2] [µg/mL] | IC50 [3] [µg/mL] | IC50 [4] [µg/mL] | IC50 (Human alphaherpesvirus 1) [µg/mL] | IC50 [5] [µg/mL] | IC50 (Vaccinia virus) [µg/mL] | IC50 (Human alphaherpesvirus 2) [µg/mL] | IC50 (Human alphaherpesvirus 3 [6]) [µg/mL] | IC50 (Human betaherpesvirus 5) [µg/mL] | IC50 (Cytomegalovirus) [µg/mL] | IC50 (Human alphaherpesvirus 3 [7]) [µg/mL] | IC50 (Human alphaherpesvirus 3 [8]) [µg/mL] | IC50 [9] [µg/mL] |
| --- | --- | --- | --- | --- | --- | --- | --- | --- | --- | --- | --- | --- | --- | --- |
| C[C@H](Cn1nnc2c(N)nc(N)nc21)OCP(=O)(O)O | 1.58 (≈ 5.21 µM) | 30 (≈ 98.9 µM) | 40 (≈ 132 µM) | 300 (≈ 989 µM) | 300 (≈ 989 µM) | 300 (≈ 989 µM) | > 400 | 300 (≈ 989 µM) | > 50 | > 50 | > 50 | > 50 | > 50 | 44.4 (≈ 146 µM) |
| Nc1ncnc2c1nnn2CCOCP(=O)(O)O | 12.1 (≈ 44.1 µM) |  |  | > 200 | > 200 | > 200 | > 400 | > 200 | > 100 | > 100 | > 100 | > 100 | > 100 | > 100 |
| Nc1ncnc2c1nnn2C[C@@H](CF)OCP(=O)(O)O | > 200 | > 100 | > 100 | > 400 | > 400 | > 400 | > 400 | > 400 | > 40 | > 40 | > 40 | > 40 | > 40 |  |
| Nc1nc(O)c2nnn(CCOCP(=O)(O)O)c2n1 | 0.32 (≈ 1.1 µM) | 2 (≈ 6.89 µM) | 2 (≈ 6.89 µM) | 2 (≈ 6.89 µM) | 7 (≈ 24.1 µM) | 2 (≈ 6.89 µM) | 0.7 (≈ 2.41 µM) | 2 (≈ 6.89 µM) | 0.04 (≈ 0.138 µM) | 2.3 (≈ 7.93 µM) | 2.3 (≈ 7.93 µM) | 0.1 (≈ 0.345 µM) | 0.4 (≈ 1.38 µM) | 2 (≈ 6.89 µM) |
| Nc1ncnc2nn(C[C@@H](CF)OCP(=O)(O)O)nc12 | 13.1 (≈ 42.8 µM) |  |  | > 40 | > 40 |  | > 40 |  | > 10 | > 400 | > 400 | > 10 | > 10 | 15 (≈ 49 µM) |
| Nc1nc(N)c2nnn(C[C@H](O)CO)c2n1 | > 40 | > 100 | > 100 | > 100 |  |  |  |  | > 50 | > 50 |  | > 50 | > 50 |  |
| C[C@H](Cn1nnc2c(N)ncnc21)OCP(=O)(O)O | 0.85 (≈ 2.95 µM) | 7 (≈ 24.3 µM) | 10 (≈ 34.7 µM) | 70 (≈ 243 µM) | 70 (≈ 243 µM) | 100 (≈ 347 µM) | > 400 | 100 (≈ 347 µM) | 8 (≈ 27.8 µM) | > 40 | > 40 | 5 (≈ 17.3 µM) | 8 (≈ 27.8 µM) | 5.2 (≈ 18 µM) |
| C[C@@H](Cn1nnc2c(O)nc(N)nc21)OCP(=O)(O)O | 27 (≈ 88.8 µM) | 40 (≈ 131 µM) | 85 (≈ 279 µM) | 300 (≈ 986 µM) | > 400 | 300 (≈ 986 µM) | 300 (≈ 986 µM) | 300 (≈ 986 µM) | 4 (≈ 13.1 µM) | > 40 | > 40 | > 40 | 10 (≈ 32.9 µM) | 52.7 (≈ 173 µM) |
| CC(C)OP(=O)(CO[C@H](CO)Cn1nc2ncnc(N)c2n1)OC(C)C |  |  |  | > 400 | > 400 | > 400 | > 400 | > 400 | > 50 | > 50 | > 50 |  | > 50 |  |
| Nc1ncnc2nn(C[C@@H](CO)OCP(=O)(O)O)nc12 | > 100 |  |  | > 400 | 150 (≈ 493 µM) | > 400 | > 400 | > 400 | > 100 | > 200 | > 200 | > 100 | > 100 | > 100 |
| Nc1nc2c(ncn2COCCO)c(=O)[nH]1 [ACYCLOVIR] |  |  |  | 0.015 (≈ 0.0666 µM) |  |  |  |  |  | 13 (≈ 57.7 µM) |  |  |  |  |
| Cc1cn([C@H]2C[C@H](N=[N+]=[N-])[C@@H](CO)O2)c(=O)[nH]c1=O [ZIDOVUDINE] | 0.02 (≈ 0.0748 µM) | 0.005 (≈ 0.0187 µM) | 0.008 (≈ 0.0299 µM) |  |  |  |  |  |  |  |  |  |  |  |
